Experimental data: ChEMBL document CHEMBL1137151, “Novel factor Xa inhibitors based on a 2-carboxyindole scaffold: SAR of P4 substituents in combination with a neutral P1 ligand” (Bioorg Med Chem Lett, 2004)

Experiments:
[1] = molecular target: T1, Prothrombin (Homo sapiens, UniProt P00734); experiment: Concentration required to double plasma clotting prothrombin time; assay type: functional, cell-free
Procedure, shortened: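 Standard plasma coagulation assays, APTT and PT respectively. The value is the inhibitor concentration that doubles plasma clotting time.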

[2] = molecular target: T1, Prothrombin; experiment: Inhibitory concentration in dilute prothrombin time assay; assay type: functional
Procedure, shortened: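 Dilute prothrombin time assay, run as PT with diluted thromboplastin reagent. The value is the inhibitor concentration giving 50% inhibition of dPT.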

[3] = molecular target: Coagulation factor X (Homo sapiens, UniProt P00742); experiment: Inhibitory activity against serine protease factor Xa
Coagulation factor X, sequence (P00742 41-179 limits assumed): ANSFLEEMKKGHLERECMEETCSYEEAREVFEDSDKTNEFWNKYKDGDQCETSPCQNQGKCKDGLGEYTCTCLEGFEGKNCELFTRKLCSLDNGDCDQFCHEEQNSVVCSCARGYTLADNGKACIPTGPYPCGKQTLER
Coagulation factor X, sequence (P00742 235-488 limits assumed): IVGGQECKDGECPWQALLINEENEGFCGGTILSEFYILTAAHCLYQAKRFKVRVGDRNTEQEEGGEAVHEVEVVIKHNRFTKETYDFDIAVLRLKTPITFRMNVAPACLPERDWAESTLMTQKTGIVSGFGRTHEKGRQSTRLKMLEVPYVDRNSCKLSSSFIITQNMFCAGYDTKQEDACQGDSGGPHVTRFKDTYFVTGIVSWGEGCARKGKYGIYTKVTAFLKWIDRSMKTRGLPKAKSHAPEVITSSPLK

[4] = molecular target: Tissue-type plasminogen activator (Homo sapiens, UniProt P00750); experiment: Inhibitory activity against human tissue plasminogen activator
Tissue-type plasminogen activator, sequence (P00750 whole entry): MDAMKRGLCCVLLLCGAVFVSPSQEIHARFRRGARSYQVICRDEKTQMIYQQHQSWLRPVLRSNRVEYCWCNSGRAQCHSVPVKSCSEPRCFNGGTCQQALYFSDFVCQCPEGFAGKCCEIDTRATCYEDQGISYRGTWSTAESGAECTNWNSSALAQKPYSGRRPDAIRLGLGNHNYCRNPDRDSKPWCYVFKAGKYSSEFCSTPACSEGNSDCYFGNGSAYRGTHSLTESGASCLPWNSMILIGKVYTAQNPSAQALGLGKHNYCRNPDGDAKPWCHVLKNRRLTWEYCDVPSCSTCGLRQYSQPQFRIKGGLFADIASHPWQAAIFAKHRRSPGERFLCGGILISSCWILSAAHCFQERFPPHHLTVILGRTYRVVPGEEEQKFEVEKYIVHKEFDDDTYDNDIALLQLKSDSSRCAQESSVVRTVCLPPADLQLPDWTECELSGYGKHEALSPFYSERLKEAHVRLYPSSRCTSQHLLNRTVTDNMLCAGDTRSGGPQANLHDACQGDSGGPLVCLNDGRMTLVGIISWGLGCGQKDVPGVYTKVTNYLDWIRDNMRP

[5] = molecular target: T1, Prothrombin; experiment: Inhibitory activity against coagulation factor II (thrombin)
[6] = molecular target: Trypsin (Homo sapiens, UniProt P07477+P07478+P35030); experiment: Inhibitory activity against coagulation factor trypsin; assay type: protein assay

SMILES	Concentration [1]	IC50 [2]	Ki [3]	Ki [4]	Ki [5]	Ki [6]
CCCN1CCC(NC(=O)c2cc3ccccc3n2Cc2cc(-c3ccc(Cl)s3)on2)CC1	15.6 µM	1560 nM	–	–	–	–
O=C(NC1CCN(C2CCCC2)CC1)c1cc2ccccc2n1Cc1cc(-c2ccc(Cl)s2)on1	–	–	71 nM	–	–	–
CC(C)N1CC(CNC(=O)c2cc3ccccc3n2Cc2cc(-c3ccc(Cl)s3)on2)C1	–	–	839 nM	–	–	–
O=C(c1cc2ccccc2n1Cc1cc(-c2ccc(Cl)s2)on1)N1CCC(Oc2ccncc2)CC1	–	–	2900 nM	–	–	–
CC(C)N1CC(NC(=O)c2cc3ccccc3n2Cc2cc(-c3ccc(Cl)s3)on2)C1	–	–	225 nM	–	–	–
CC(C)CN1CC(NC(=O)c2cc3ccccc3n2Cc2cc(-c3ccc(Cl)s3)on2)C1	–	–	345 nM	–	–	–
O=C(NC1CCN(C2CC2)CC1)c1cc2ccccc2n1Cc1cc(-c2ccc(Cl)s2)on1	19.6 µM	1790 nM	–	> 100000 nM	8220 nM	> 100000 nM
CN1CCC(NC(=O)c2cc3ccccc3n2Cc2cc(-c3ccc(Cl)s3)on2)CC1	30.7 µM	1550 nM	–	> 100000 nM	> 10000 nM	> 100000 nM
O=C(c1cc2ccccc2n1Cc1cc(-c2ccc(Cl)s2)on1)N1CCC(Nc2ccncc2)CC1	5.78 µM	190 nM	–	64000 nM	3160 nM	> 100000 nM
O=C(NC1CCN(C2CCCCC2)CC1)c1cc2ccccc2n1Cc1cc(-c2ccc(Cl)s2)on1	–	–	106 nM	–	–	–
CC(C)N1CC[C@@H](NC(=O)c2cc3ccccc3n2Cc2cc(-c3ccc(Cl)s3)on2)C1	13.7 µM	620 nM	–	> 100000 nM	> 10000 nM	> 100000 nM
CS(=O)(=O)N1CCC(NC(=O)c2cc3ccccc3n2Cc2cc(-c3ccc(Cl)s3)on2)CC1	–	–	125 nM	–	–	–
O=C(NC1CCN(C2CCOCC2)CC1)c1cc2ccccc2n1Cc1cc(-c2ccc(Cl)s2)on1	–	–	95 nM	–	–	–
O=C(NC1CN(c2ccncc2)C1)c1cc2ccccc2n1Cc1cc(-c2ccc(Cl)s2)on1	6.2 µM	370 nM	12 nM	> 100000 nM	> 10000 nM	> 100000 nM
O=C(NC1CCN(c2ccncc2)CC1)c1cc2ccccc2n1Cc1cc(-c2ccc(Cl)s2)on1	6.04 µM	230 nM	–	> 100000 nM	> 10000 nM	> 100000 nM
CC(C)N1CCC(CNC(=O)c2cc3ccccc3n2Cc2cc(-c3ccc(Cl)s3)on2)CC1	–	–	161 nM	–	–	–
CCN1CCC(NC(=O)c2cc3ccccc3n2Cc2cc(-c3ccc(Cl)s3)on2)CC1	9.02 µM	370 nM	–	> 100000 nM	> 10000 nM	> 100000 nM
CC(C)N1CCC(NC(=O)c2cc3ccccc3n2Cc2cc(-c3ccc(Cl)s3)on2)CC1	5.41 µM	420 nM	–	> 100000 nM	2760 nM	> 100000 nM
